Test results reported in ChEMBL document CHEMBL4371071, “Muscarinic agonist, (±)-quinuclidin-3-yl-(4-fluorophenethyl)(phenyl)carbamate: High affinity, but low subtype selectivity for human M1 - M5 muscarinic acetylcholine receptors” (Bioorg Med Chem Lett, 2019).
The source made the active and inactive calls. The rule behind the calls is not given here.

Columns and labels:
[1] = biological target: Muscarinic acetylcholine receptor M3 (Homo sapiens, UniProt P20309); test: Displacement of [3H]NMS from human M3 AChR expressed in CHO cell membranes after 1 to 2 hrs by liquid scintillation spectrometry method; assay type: cell-based
Muscarinic acetylcholine receptor M3, sequence (P20309 whole entry): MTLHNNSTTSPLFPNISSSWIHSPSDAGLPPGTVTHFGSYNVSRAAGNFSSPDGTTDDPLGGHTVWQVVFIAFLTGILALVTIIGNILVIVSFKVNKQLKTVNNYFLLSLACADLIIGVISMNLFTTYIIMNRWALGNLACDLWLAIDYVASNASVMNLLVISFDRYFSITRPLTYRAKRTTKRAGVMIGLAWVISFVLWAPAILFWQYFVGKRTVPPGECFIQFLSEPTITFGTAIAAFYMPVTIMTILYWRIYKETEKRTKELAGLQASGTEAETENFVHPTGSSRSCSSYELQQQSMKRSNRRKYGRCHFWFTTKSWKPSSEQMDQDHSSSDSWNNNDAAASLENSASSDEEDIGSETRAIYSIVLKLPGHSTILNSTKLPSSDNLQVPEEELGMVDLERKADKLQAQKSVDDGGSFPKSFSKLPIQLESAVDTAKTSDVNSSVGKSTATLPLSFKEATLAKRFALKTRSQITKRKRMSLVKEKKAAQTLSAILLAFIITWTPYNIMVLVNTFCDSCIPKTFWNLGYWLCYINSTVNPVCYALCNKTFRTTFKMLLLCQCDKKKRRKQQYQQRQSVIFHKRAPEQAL

[2] = biological target: T1, Muscarinic acetylcholine receptor M5 (Homo sapiens, UniProt P08912); test: Displacement of [3H]NMS from human M5 AChR expressed in CHO cell membranes after 1 to 2 hrs by liquid scintillation spectrometry method
T1 sequence (P08912 whole entry): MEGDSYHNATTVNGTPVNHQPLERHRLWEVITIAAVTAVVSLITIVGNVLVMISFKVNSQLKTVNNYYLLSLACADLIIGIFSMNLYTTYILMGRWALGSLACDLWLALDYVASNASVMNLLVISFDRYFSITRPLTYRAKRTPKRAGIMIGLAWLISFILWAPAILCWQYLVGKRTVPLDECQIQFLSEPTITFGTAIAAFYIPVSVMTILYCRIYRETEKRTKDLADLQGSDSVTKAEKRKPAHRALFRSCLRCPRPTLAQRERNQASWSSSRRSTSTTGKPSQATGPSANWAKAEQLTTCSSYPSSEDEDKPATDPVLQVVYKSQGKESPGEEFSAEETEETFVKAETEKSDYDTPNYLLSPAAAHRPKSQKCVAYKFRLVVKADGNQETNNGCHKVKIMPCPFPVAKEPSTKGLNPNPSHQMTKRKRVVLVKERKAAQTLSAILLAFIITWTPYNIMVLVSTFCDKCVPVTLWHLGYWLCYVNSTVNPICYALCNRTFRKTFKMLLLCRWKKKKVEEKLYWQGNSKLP
In short: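 CHO membranes expressing human M5 (10 µg protein/well) with 0.3 nM [3H]NMS and analog (1 nM–100 µM) in 50 mM Tris-HCl pH 7.4, 2 h at 25 °C. Filtered on GF/B, counted by scintillation. IC50 converted to Ki; three independent experiments in duplicate.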

[3] = biological target: T2, Muscarinic acetylcholine receptor M5 (Homo sapiens) (UniProt P08912); test: Displacement of [3H]NMS from human M5 AChR expressed in CHO cell membranes at 100 uM after 1 to 2 hrs by liquid scintillation spectrometry method relative to control
T2 sequence (whole entry): T1 sequence (P08912 whole entry)
In short: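 CHO membranes expressing human M5 (10 µg protein/well) with 0.3 nM [3H]NMS and analog (1 nM–100 µM) in 50 mM Tris-HCl pH 7.4, 2 h at 25 °C. […] Filtered on GF/B, counted by scintillation. IC50 converted to Ki; three independent experiments in duplicate.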

Homo sapiens = species: Homo sapiens; test: Selectivity ratio of Ki for displacement of [3H]NMS from human M2 AChR expressed in CHO cell membranes to Ki for displacement of [3H]NMS from human M3 AChR expressed in CHO cell membranes
[4] = biological target: T3, Muscarinic acetylcholine receptor M4 (Homo sapiens, UniProt P08173); test: Displacement of [3H]NMS from human M4 AChR expressed in CHO cell membranes after 1 to 2 hrs by liquid scintillation spectrometry method
T3 sequence (P08173 whole entry): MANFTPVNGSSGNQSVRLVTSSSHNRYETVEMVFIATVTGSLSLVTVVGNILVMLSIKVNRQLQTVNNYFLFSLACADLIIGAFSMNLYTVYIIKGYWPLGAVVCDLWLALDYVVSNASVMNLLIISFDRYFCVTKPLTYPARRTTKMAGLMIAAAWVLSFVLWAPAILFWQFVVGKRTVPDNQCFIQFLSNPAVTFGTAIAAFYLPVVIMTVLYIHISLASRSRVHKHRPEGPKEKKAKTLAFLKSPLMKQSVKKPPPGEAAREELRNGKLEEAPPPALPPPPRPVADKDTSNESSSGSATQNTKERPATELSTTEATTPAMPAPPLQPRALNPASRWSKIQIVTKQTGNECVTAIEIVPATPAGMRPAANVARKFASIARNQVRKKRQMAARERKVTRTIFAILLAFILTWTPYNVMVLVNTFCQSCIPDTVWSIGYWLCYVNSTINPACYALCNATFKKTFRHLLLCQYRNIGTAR
In short: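 Human M4-expressing CHO membranes (20 µg protein/well) incubated 2 h at 25 °C with 0.3 nM [3H]NMS and analog (1 nM–100 µM) in 50 mM Tris–HCl pH 7.4. […] Filtered, washed, counted by scintillation. IC50 taken from inhibition curves, Ki from three independent duplicate experiments (mean ± SEM).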

[5] = biological target: T4, Muscarinic acetylcholine receptor M4 (Homo sapiens) (UniProt P08173); test: Displacement of [3H]NMS from human M4 AChR expressed in CHO cell membranes at 100 uM after 1 to 2 hrs by liquid scintillation spectrometry method relative to control
T4 sequence (whole entry): T3 sequence (P08173 whole entry)
In short: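 CHO membranes expressing the human subtype (20 µg protein/well) with 0.3 nM [3H]NMS and analog (1 nM–100 µM) in 50 mM Tris-HCl pH 7.4, 2 h at 25 °C. […] Filtered on GF/B, washed, counted by scintillation. IC50 taken from curves to give Ki; three independent experiments in duplicate.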

[6] = biological target: Muscarinic acetylcholine receptor (Rattus norvegicus) (UniProt P08482+P08483+P08485+P08911+P10980); test: Agonist activity at muscarinic acetylcholine receptor in superfused rat striatal slices assessed as augmentation of oxotremorine-induced [3H]DA release at 0.1 to 10 uM preincubated for 35 mins in presence of [3H]DA followed by oxotremorine addition and measured after 25 mins by liquid scintillation spectroscopic method
In short: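 Rat striatal slices (500 µm) in Krebs' buffer pH 7.4 at 34 °C for 60 min, with 0.1 µM [3H]DA over the final 30 min. Superfused at 0.6 mL/min with 10 µM nomifensine and 10 µM pargyline; 5-min fractions. Basal outflow taken over 15 min, then test agent 35 min, then 100 µM oxotremorine 25 min. Overflow = summed radioactivity minus basal, by scintillation; n = 4–10.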

[7] = biological target: T5, Muscarinic acetylcholine receptor M1 (Homo sapiens) (UniProt P11229); details: CHO, at 100 µM
T5 sequence (whole entry): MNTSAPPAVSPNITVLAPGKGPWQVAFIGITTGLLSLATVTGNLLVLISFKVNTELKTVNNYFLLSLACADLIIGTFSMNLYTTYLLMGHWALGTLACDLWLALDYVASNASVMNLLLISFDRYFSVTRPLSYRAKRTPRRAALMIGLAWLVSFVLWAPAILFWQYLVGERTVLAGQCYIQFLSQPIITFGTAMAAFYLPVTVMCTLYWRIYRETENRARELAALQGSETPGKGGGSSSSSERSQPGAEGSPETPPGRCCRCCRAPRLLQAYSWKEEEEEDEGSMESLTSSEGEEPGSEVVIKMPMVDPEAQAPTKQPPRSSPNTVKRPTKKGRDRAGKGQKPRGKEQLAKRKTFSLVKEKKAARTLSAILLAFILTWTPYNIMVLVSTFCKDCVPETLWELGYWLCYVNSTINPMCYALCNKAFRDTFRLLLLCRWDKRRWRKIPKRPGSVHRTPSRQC

Compound: O=C(OC1CN2CCC1CC2)N(CCc1ccc(F)cc1)c1ccccc1 (racemic)
- Ki [1]: 2.6 nM
- Ki [2]: 1.8 nM
- Imax [3]: 99.8%
- Ratio Ki (Homo sapiens): 5
- Ki [4]: 2.2 nM
- Imax [5]: 99.8%
- Activity [6]: Active
- Imax [7]: 99.9%
